From ChEMBL document CHEMBL4257564, “Rational Design, Synthesis, and Pharmacological Characterization of Novel Ghrelin Receptor Inverse Agonists as Potential Treatment against Obesity-Related Metabolic Diseases” (J Med Chem, 2018)

Legend:
[1] = biological target: T1, Growth hormone secretagogue receptor type 1 (Homo sapiens, UniProt Q92847); test: Antagonist activity at recombinant human GHSR1a expressed in HEK293 cells assessed as inhibition of ghrelin-induced intracellular calcium release incubated for 20 secs and measured after 2 mins by FLIPR assay; assay type: functional, cell-based
Method in brief: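 HEK293/GHSR1a cells were dye-loaded for 30-60 min. Compounds and 10 nM ghrelin were added at t = 20 s, with a 15 min compound preincubation described. Calcium response was read for 2 min. IC50 was taken from dose-response fits of the reduction in ghrelin response; mean of at least two independent runs done in triplicate.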

[2] = biological target: T1, Growth hormone secretagogue receptor type 1; test: Inverse agonist at recombinant human GHSR1a expressed in HEK293 cells assessed as decrease in IP1 accumulation after 1 hr by IP1-d2-based HTRF assay; assay type: functional, cell-based
Method in brief: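 HEK293 cells stably expressing human GHSR1a were seeded on Matrigel in complete DMEM for 18–22 h at 37 °C, 5% CO2. Compound in stimulation buffer was applied for 1 h at 37 °C. IP1-d2 and Tb-cryptate were then added for 1 h at room temperature, with HTRF read at 620/665 nm. Mean of at least two independent runs in triplicate.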

[3] = biological target: T1, Growth hormone secretagogue receptor type 1; test: Agonist activity at recombinant human GHSR1a expressed in HEK293 cells assessed as induction of intracellular calcium release after 15 mins by FLIPR assay; assay type: functional, cell-based; conditions: read-out: EC50
Method in brief: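 HEK293 cells stably expressing human GHSR1a, seeded 24 h before the run, then loaded with calcium dye for 30-60 min at room temperature or 37 °C. DMSO-dissolved compounds were added and intracellular calcium release was monitored by FLIPR fluorescence.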

[4] = Clearance in dog liver microsomes at 0.625 uM preincubated for 5 mins followed by NADPH addition and measured after 60 mins by LC-MS/MS analysis; assay type: ADME, Canis lupus familiaris, microsome; conditions: read-out: CLH
Method in brief: (§1)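 Liver microsomes (0.625 mg/mL protein) in 50 mM potassium phosphate pH 7.4 with 0.625 µM test item, prewarmed 5 min at 37 °C. Reaction started with NADPH (5 mM solution). Samples taken at 0, 5, 15, 30 and 60 min into cold MeCN with internal standard, analysed by LC-MS/MS. Intrinsic clearance derived by the half-life approach.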

[5] = Clearance in rat liver microsomes at 0.625 uM preincubated for 5 mins followed by NADPH addition and measured after 60 mins by LC-MS/MS analysis; assay type: ADME, microsome; conditions: read-out: CLH; method in brief: as §1
[6] = Clearance in human liver microsomes at 0.625 uM preincubated for 5 mins followed by NADPH addition and measured after 60 mins by LC-MS/MS analysis; assay type: ADME, microsome; conditions: read-out: CLH; method in brief: as §1
[7] = Clearance in mouse liver microsomes at 0.625 uM preincubated for 5 mins followed by NADPH addition and measured after 60 mins by LC-MS/MS analysis; assay type: ADME, microsome; conditions: read-out: CLH; method in brief: as §1

T1 sequence (Q92847 whole entry): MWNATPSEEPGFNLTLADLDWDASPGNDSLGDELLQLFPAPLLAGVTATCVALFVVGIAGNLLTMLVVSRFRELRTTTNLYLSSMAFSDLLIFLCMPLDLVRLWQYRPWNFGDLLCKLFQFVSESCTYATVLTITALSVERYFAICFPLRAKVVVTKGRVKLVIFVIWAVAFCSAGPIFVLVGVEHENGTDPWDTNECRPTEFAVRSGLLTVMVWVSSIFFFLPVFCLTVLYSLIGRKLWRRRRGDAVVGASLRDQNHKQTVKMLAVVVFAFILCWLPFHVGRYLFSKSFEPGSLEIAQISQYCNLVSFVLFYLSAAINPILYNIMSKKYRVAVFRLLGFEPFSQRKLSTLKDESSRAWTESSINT

Cc1cc(-c2ccc3c(c2)CCC3N2CCC(N(C)C(=O)N[C@@H](C)c3ccc(C#CC4CC4)c(Cl)c3Cl)C(C)(C)C2)ncn1 (some centres not stated)
IC50 [1]: 530 nM
EC50 ([2]; read-out: EC50): 363 nM

Cc1cn2cc(C(C)NC(=O)N(C)C3CCN(C)CC3)nc2s1 (configuration not stated)
IC50 [1]: > 30000 nM
EC50 ([2]; hek293): Not Active
EC50 [3]: > 30000 nM

COc1ccc([C@H](C)NC(=O)N(C)C2CCN(C3CCc4cc(C)ccc43)CC2)c(Cl)c1Cl (some centres not stated)
microsomal CLint at 0.625 µM [4]: 168 µL/min/mg
IC50 [1]: 329 nM
microsomal CLint at 0.625 µM [5]: 143 µL/min/mg
microsomal CLint at 0.625 µM [6]: 80.3 µL/min/mg
microsomal CLint at 0.625 µM [7]: 217 µL/min/mg
EC50 ([2]; read-out: EC50): 73 nM

Cc1cc(-c2ccc3c(c2)CCC3N2CCC(N(C)C(=O)N[C@@H](CC3CC3)c3ccc(-c4cnccn4)c(Cl)c3Cl)CC2)ncn1 (some centres not stated)
IC50 [1]: 4540 nM
EC50 ([2]; read-out: EC50): 484 nM

Cc1cc(-c2ccc3c(c2)CCC3N2CCC(N(C)C(=O)N[C@@H](C)c3ccc(C(=O)O)c(Cl)c3Cl)CC2)ncn1 (some centres not stated)
IC50 [1]: > 30000 nM
EC50 ([2]; hek293): Not Active

Cc1cc(-c2ccc3c(c2)CC[C@H]3N2CC3(CCN(C(=O)N[C@@H](C)c4ccc(-c5cnccn5)c(Cl)c4Cl)CC3)C2)ncn1
IC50 [1]: 1210 nM
EC50 ([2]; read-out: EC50): 483 nM
EC50 [3]: > 30000 nM

COc1ccc([C@H](C)NC(=O)N(C)C2CCN(C3CCc4cc(Cl)ccc43)CC2)c(Cl)c1Cl (some centres not stated)
IC50 [1]: 315 nM
microsomal CLint at 0.625 µM [5]: 271 µL/min/mg
microsomal CLint at 0.625 µM [6]: 241 µL/min/mg
microsomal CLint at 0.625 µM [7]: 388 µL/min/mg
EC50 ([2]; read-out: EC50): 40.7 nM

Cc1cc(-c2ccc3c(c2)CCC3N2CCC(N(C)C(=O)N[C@@H](C)c3ccc(C4CC4)c(Cl)c3Cl)CC2)ncn1 (some centres not stated)
IC50 [1]: 2870 nM
EC50 ([2]; read-out: EC50): 298 nM

COc1ccc([C@H](CC2CC2)NC(=O)N(C)C2CCN(C3CCc4cc(-c5cc(C)ncn5)ccc43)CC2)c(Cl)c1Cl (some centres not stated)
IC50 [1]: 1800 nM
EC50 ([2]; read-out: EC50): 439 nM

COc1ccc([C@H](C)NC(=O)N(C)C2CCN(C3CCc4cc(-c5cc(C)ncn5)ccc43)CC2)c(Cl)c1Cl (some centres not stated)
microsomal CLint at 0.625 µM [4]: 241 µL/min/mg
IC50 [1]: 171 nM
microsomal CLint at 0.625 µM [5]: 69.5 µL/min/mg
microsomal CLint at 0.625 µM [6]: 94.2 µL/min/mg
microsomal CLint at 0.625 µM [7]: 122 µL/min/mg
EC50 ([2]; read-out: EC50): 67 nM

Cc1cc(-c2ccc3c(c2)CCC3N2CCC(N(C)C(=O)N[C@H](c3ccc(-c4cnccn4)c(Cl)c3Cl)C(F)(F)F)CC2)ncn1 (some centres not stated)
IC50 [1]: 8080 nM
EC50 ([2]; read-out: EC50): 2160 nM

COc1ccc([C@H](C)NC(=O)N(C)C2CCN(C3CCc4cc(O)ccc43)CC2)c(Cl)c1Cl (some centres not stated)
IC50 [1]: 1300 nM
microsomal CLint at 0.625 µM [6]: 87.1 µL/min/mg
microsomal CLint at 0.625 µM [7]: 117 µL/min/mg
EC50 ([2]; hek293): Not Active

Cc1cc(-c2ccc3c(c2)CCC3N2CCC(N(C)C(=O)N[C@@H](C)c3ccc(N)c(Cl)c3Cl)CC2)ncn1 (some centres not stated)
IC50 [1]: 571 nM
EC50 ([2]; read-out: EC50): 121 nM

Cc1ccc2c(c1)CCC2N1CCC(N(C)C(=O)N[C@@H](C)c2ccc(O)c(Cl)c2Cl)CC1 (some centres not stated)
IC50 [1]: 1170 nM
EC50 ([2]; read-out: EC50): 189 nM

CCN(C(=O)N[C@@H](C)c1ccc(C#CC2CC2)c(Cl)c1Cl)C1CCN(C2CCc3cc(-c4cc(C)ncn4)ccc32)CC1 (some centres not stated)
IC50 [1]: 2920 nM
EC50 ([2]; read-out: EC50): 937 nM

C[C@H](NC(=O)N(C)C1CCN(C2CCc3cc(-c4cncnc4)ccc32)CC1)c1ccc(C#CC2CC2)c(Cl)c1Cl (some centres not stated)
IC50 [1]: 85.9 nM
EC50 ([2]; read-out: EC50): 84.8 nM

Cc1cc(-c2ccc3c(c2)CCC3N2CCC(N(C)C(=O)N[C@@H](C)c3ccc(C#CC4CC4)c(Cl)c3Cl)C2)ncn1 (some centres not stated)
IC50 [1]: 148 nM
EC50 ([2]; hek293): Not Active

Cc1cc(-c2ccc3c(c2)CCC3N2CCC(N(C)C(=O)N[C@@H](CC3CC3)c3cccc(Cl)c3Cl)CC2)ncn1 (some centres not stated)
IC50 [1]: 5400 nM
EC50 ([2]; read-out: EC50): 970 nM

Cc1cc(-c2ccc3c(c2)CC[C@H]3N2CC3(CCN(C(=O)N[C@@H](C)c4cccc(Cl)c4Cl)CC3)C2)ncn1
IC50 [1]: 4010 nM
EC50 ([2]; hek293): Not Active
EC50 [3]: > 30000 nM

COC(=O)c1ccc([C@H](C)NC(=O)N(C)C2CCN(C3CCc4cc(-c5cc(C)ncn5)ccc43)CC2)c(Cl)c1Cl (some centres not stated)
IC50 [1]: 303 nM
EC50 ([2]; read-out: EC50): 96 nM

Cc1ccc2c(c1)CCC2N1CCC(N(C)C(=O)N[C@@H](C)c2ccc(C3CC3)c(Cl)c2Cl)CC1 (some centres not stated)
IC50 [1]: 2370 nM
EC50 ([2]; hek293): Not Active

Cc1cc(-c2ccc3c(c2)CCC3N2CCC(N(C)C(=O)NCc3ccc(C#CC4CC4)c(Cl)c3Cl)CC2)ncn1 (configuration not stated)
IC50 [1]: 1130 nM
EC50 ([2]; hek293): Not Active

Cc1cc(-c2ccc3c(c2)CCC3N2CCC(N(C)C(=O)NC(C)c3cccc(Cl)c3Cl)CC2)ncn1 (configuration not stated)
IC50 [1]: 2330 nM
EC50 ([2]; hek293): Not Active
EC50 [3]: > 30000 nM

C[C@H](NC(=O)N(C)C1CCN(C2CCc3ccccc32)CC1)c1ccc(C#CC2CC2)c(Cl)c1Cl (some centres not stated)
IC50 [1]: 919 nM
EC50 ([2]; hek293): Not Active

C[C@H](NC(=O)N(C)C1CCN(C2CCc3cc(-c4ncccn4)ccc32)CC1)c1ccc(C#CC2CC2)c(Cl)c1Cl (some centres not stated)
IC50 [1]: 798 nM
EC50 ([2]; read-out: EC50): 634 nM

Cc1cn2cc(CNC(=O)N(C)C3CCN(C)CC3)nc2s1
IC50 [1]: > 30000 nM
EC50 ([2]; hek293): Not Active
EC50 [3]: > 30000 nM

COc1ccc2c(c1)CCC2N1CCC(N(C)C(=O)N[C@@H](C)c2ccc(OC)c(Cl)c2Cl)CC1 (some centres not stated)
IC50 [1]: 120 nM
EC50 ([2]; read-out: EC50): 85.7 nM

Cc1cc(-c2ccc3c(c2)CCC3N2CCC(N(C)C(=O)N[C@@H](C)c3ccc(C#CC4CC4)c(Cl)c3Cl)CC2)ncn1 (some centres not stated)
microsomal CLint at 0.625 µM [4]: 62.3 µL/min/mg
IC50 [1]: 80 nM
microsomal CLint at 0.625 µM [5]: 19.2 µL/min/mg
microsomal CLint at 0.625 µM [6]: 53.9 µL/min/mg
microsomal CLint at 0.625 µM [7]: 42.6 µL/min/mg
EC50 ([2]; read-out: EC50): 51 nM

COc1ccc([C@H](C)NC(=O)N(C)C2CCN(C3CCc4cc(-n5nccn5)ccc43)CC2)c(Cl)c1Cl (some centres not stated)
IC50 [1]: 240 nM
microsomal CLint at 0.625 µM [6]: 79.8 µL/min/mg
microsomal CLint at 0.625 µM [7]: 244 µL/min/mg
EC50 ([2]; read-out: EC50): 70 nM

Cc1cc(-c2ccc3c(c2)CC[C@@H]3N2CCC(N(C)C(=O)N[C@@H](C)c3ccc(C#CC4CC4)c(Cl)c3Cl)CC2)ncn1
IC50 [1]: 1280 nM
EC50 ([2]; read-out: EC50): 1280 nM

Cc1ccc2c(c1)CCC2N1CCC(N(C)C(=O)N[C@@H](C)c2ccc(C#CC3CC3)c(Cl)c2Cl)CC1 (some centres not stated)
IC50 [1]: 282 nM
EC50 ([2]; read-out: EC50): 117 nM

CC[C@H](NC(=O)N(C)C1CCN(C2CCc3cc(-c4cc(C)ncn4)ccc32)CC1)c1ccc(C#CC2CC2)c(Cl)c1Cl (some centres not stated)
IC50 [1]: 192 nM
EC50 ([2]; read-out: EC50): 306 nM

Cc1ccc2c(c1)CCC2N1CCC(N(C)C(=O)N[C@@H](C)c2ccc(C#C[Si](C)(C)C)c(Cl)c2Cl)CC1 (some centres not stated)
IC50 [1]: 2000 nM
EC50 ([2]; hek293): Not Active

COc1ccc([C@H](C)NC(=O)N(C)C2CCN(C3CCc4cc(N)ccc43)CC2)c(Cl)c1Cl (some centres not stated)
IC50 [1]: 1510 nM
microsomal CLint at 0.625 µM [6]: 47.1 µL/min/mg
microsomal CLint at 0.625 µM [7]: 70.4 µL/min/mg
EC50 ([2]; hek293): Not Active

C#Cc1ccc([C@H](C)NC(=O)N(C)C2CCN(C3CCc4cc(-c5cc(C)ncn5)ccc43)CC2)c(Cl)c1Cl (some centres not stated)
microsomal CLint at 0.625 µM [4]: 137 µL/min/mg
IC50 [1]: 156 nM
microsomal CLint at 0.625 µM [5]: 65.6 µL/min/mg
microsomal CLint at 0.625 µM [6]: 165 µL/min/mg
microsomal CLint at 0.625 µM [7]: 157 µL/min/mg
EC50 ([2]; read-out: EC50): 10.6 nM

Cc1cc(-c2ccc3c(c2)CCC3N2CCC(N(C)C(=O)N[C@@H](C)c3ccc(-c4cnccn4)c(Cl)c3Cl)CC2)ncn1 (some centres not stated)
IC50 [1]: 369 nM
EC50 ([2]; read-out: EC50): 194 nM
EC50 [3]: > 30000 nM

C#Cc1ccc([C@H](C)NC(=O)N(C)C2CCN(C3CCc4cc(C)ccc43)CC2)c(Cl)c1Cl (some centres not stated)
IC50 [1]: 106 nM
EC50 ([2]; hek293): Not Active

Cc1cc(-c2ccc3c(c2)CCC3N2CCC(N(C)C(=O)NCc3cccc(Cl)c3Cl)CC2)ncn1 (configuration not stated)
IC50 [1]: 2700 nM
EC50 ([2]; hek293): Not Active
